# Experimental data published in ChEMBL document CHEMBL1124216, “A novel class of potential central nervous system agents. 3-Phenyl-2-(1-piperazinyl)-5H-1-benzazepines” (1988).
# How the values were obtained:
# Assay type in all cases: functional
# Mus musculus [1] = experiment: Antimaximal electroshock seizure (MES) activity in mice after peroral administration of 100 mg/kg of compound; 0/5; details: route oral
# Mus musculus [2] = experiment: Antiexploratory activity (EXPL) of mice determined by an antimex activity meter, 100 mg/kg of dose was administered perorally; Moderate inhibition (51-71%); details: route oral
# Mus musculus [3] = experiment: Antireserpine activity (RES) of mice after peroral administration of 100 mg/kg of compound; Moderate inhibition (51-71%); details: route oral
# Mus musculus [4] = experiment: Antitremorine activity(TRM) of mice after peroral administration of 100 mg/kg of compound; Slight inhibition (31-50%); details: route oral
# Mus musculus [5] = experiment: Antiexploratory activity (EXPL) of mice determined by an antimex activity meter, 50 mg/kg of dose was administered perorally; No inhibition; details: route oral
# Mus musculus [6] = experiment: Antitremorine activity(TRM) of mice after peroral administration of 50 mg/kg of compound; No inhibition; details: route oral
# Mus musculus [7] = experiment: Antireserpine activity (RES) of mice after peroral administration of 100 mg/kg of compound; No inhibition; details: route oral
# Mus musculus [8] = experiment: Antimaximal electroshock seizure (MES) activity in mice after peroral administration of 100 mg/kg of compound; 3/5; details: route oral
# Mus musculus [9] = experiment: Antipentylene tetrazole activity was determined in mice when administered perorally; details: po
# Procedure, shortened: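 Groups of five male Std-ddY mice received compound orally in 0.5% tragacanth, then pentylenetetrazole 175 mg/kg ip. Blockade of the tonic extensor component scored as anticonvulsant. ED50 was the dose protecting 50% of animals (Litchfield-Wilcoxon).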
# Mus musculus [10] = experiment: Antimaximal electroshock seizure activity was determined in mice when administered perorally; details: po
# Mus musculus [11] = experiment: Antiexploratory activity (EXPL) of mice determined by an antimex activity meter, 100 mg/kg of dose was administered perorally; No inhibition; details: route oral
# Mus musculus [12] = experiment: Antitremorine activity(TRM) of mice after peroral administration of 100 mg/kg of compound; No inhibition; details: route oral
# Mus musculus [13] = experiment: Antimaximal electroshock seizure (MES) activity in mice after peroral administration of 10 mg/kg of compound; 0/5; details: route oral
# Mus musculus [14] = experiment: Antimaximal electroshock seizure (MES) activity in mice after peroral administration of 100 mg/kg of compound; 4/5; details: route oral
# Mus musculus [15] = experiment: Antitremorine activity(TRM) of mice after peroral administration of 100 mg/kg of compound; Moderate inhibition (51-71%); details: route oral
# Canis familiaris [16] = experiment: Inhibition of apomorphine induced emesis in dogs at 1 mg/kg of dose.; details: Canis lupus familiaris
# Procedure, shortened: (§1)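 Beagle dogs (10-15 kg), groups of three, given compound po in a gelatin capsule; 2 h later apomorphine hydrochloride 0.3 mg/kg sc. Vomiting counted for 1 h; mean inhibition as percent of control. ED50 is the dose giving 50% inhibition of emesis, by Litchfield-Wilcoxon.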
# Mus musculus [17] = experiment: (§2) 3,4 -Dihydroxy phenylacetic acid (DOPAC) levels in mouse brain at 10 mg/kg dose.
# Procedure, shortened: (§3)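 Male Std-ddY mice, 20-25 g, dosed orally with compound in 0.5% aqueous tragacanth. DOPAC was measured fluorometrically after purification by column chromatography on Sephadex G-10 and QAE-Sephadex. Brains from five mice per compound were pooled for each determination.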
# Mus musculus [18] = experiment: (§4) 3,4 -Dihydroxy phenylacetic acid (DOPAC) levels in mouse brain at 50 mg/kg dose.; procedure, shortened: as §3
# Mus musculus [19] = experiment: The homovanillic acid (HVA) levels in mouse brain at 10 mg/kg of dose.
# Procedure, shortened: (§5)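 Mice dosed orally in 0.5% aqueous tragacanth; brains of five mice per compound pooled. Homovanillic acid measured in brain extracts and reported as brain level.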
# Mus musculus [20] = experiment: The homovanillic acid (HVA) levels in mouse brain at 50 mg/kg of dose.; procedure, shortened: as §5
# Mus musculus [21] = experiment: Exploratory activity of mice determined by an antimex activity meter, 10 mg/kg of dose was administered perorally; details: route oral
# Mus musculus [22] = experiment: Exploratory activity of mice determined by an antimex activity meter, 50 mg/kg of dose was administered perorally; details: Mus musculus, po
# Procedure, shortened: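 Male Std-ddY mice (20-25 g), five per dose; compound in 0.5% aqueous tragacanth given orally. Two hours later each mouse placed in an Animex activity meter cage and locomotor activity counted for 3 min. Mean suppression expressed as percent inhibition of control; ED50 by Litchfield-Wilcoxon.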
# Mus musculus [23] = experiment: Antiexploratory activity (EXPL) of mice determined by an antimex activity meter, 50 mg/kg of dose was administered perorally; Moderate inhibition (51-71%); details: route oral
# Mus musculus [24] = experiment: Antiexploratory activity (EXPL) of mice determined by an antimex activity meter, 10 mg/kg of dose was administered perorally; No inhibition; details: route oral
# Mus musculus [25] = experiment: Antiexploratory activity (EXPL) of mice determined by an antimex activity meter,100 mg/kg of dose was administered perorally; No inhibition
# Mus musculus [26] = experiment: Antireserpine activity (RES) of mice after peroral administration of mg/kg of compound; Slight inhibition (31-50%)
# Mus musculus [27] = experiment: Antimaximal electroshock seizure (MES) activity in mice after peroral administration of 100 mg/kg of compound; 5/5; details: route oral
# Mus musculus [28] = experiment: Antitremorine activity(TRM) of mice after peroral administration of 100 mg/kg of compound; details: route oral
# Canis familiaris [29] = experiment: Inhibition of apomorphine induced emesis in dogs when administered perorally; details: Canis lupus familiaris, po; procedure, shortened: as §1
# Mus musculus [30] = experiment: Antiexploratory activity (EXPL) of mice determined by an antimex activity meter, 10 mg/kg of dose was administered perorally; details: route oral
# Procedure, shortened: (§6)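 Male Std-ddY mice (20-25 g), five per dose, given compound orally in 0.5% aqueous tragacanth. Two hours later each mouse was placed in the activity-meter cage and locomotor activity was counted for 3 min. Suppression is expressed as percent inhibition of control. ED50 (dose giving 50% inhibition) calculated by Litchfield-Wilcoxon.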
# Mus musculus [31] = experiment: Inhibition of conditioned avoidance response in mice when administered perorally; details: po
# Procedure, shortened: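 One-way active avoidance in male Std-ddY mice in a dark/light two-compartment box. Mice trained to move to the lit side on a warning stimulus to escape floor shock; groups of 10 avoiding at >80% in 10 trials. Compound po in 0.5% tragacanth. ED50 is the dose halving avoidance rate (Litchfield-Wilcoxon).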
# Mus musculus [32] = experiment: Concentration of compound that causes catalepsy in the mice when administered perorally; details: po
# Procedure, shortened: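 Male Std-ddY mice were dosed orally, vehicle 0.5% aqueous tragacanth. At 2 h, forepaws were placed on a rod 4.5 cm high. Failure to remove the paws within 30 s in three successive trials was scored cataleptic. ED50 was the dose giving catalepsy in 50% of mice (Litchfield-Wilcoxon).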
# Mus musculus [33] = experiment: Concentration of compound that causes ptosis in the mice when administered perorally; details: po
# Procedure, shortened: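 Five male Std-ddY mice per group were dosed orally in 0.5% aqueous tragacanth. At 2 h, eyelid closure was scored macroscopically (8 open to 0 fully closed). Group mean scores formed a dose-response curve. ED50 was the dose reducing the mean score to 50%.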
# Mus musculus [34] = experiment: Antiexploratory activity (EXPL) of mice determined by an antimex activity meter, when administered perorally; details: po; procedure, shortened: as §6
# Mus musculus [35] = experiment: as §2; remark: listed apart in the source
# Procedure, shortened: (§7)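 Male Std-ddY mice (20-25 g) dosed orally with compound dissolved or suspended in 0.5% aqueous tragacanth. DOPAC measured fluorometrically after purification by column chromatography on Sephadex G-10 and QAE-Sephadex. Brains from five mice per compound pooled for the determination.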
# Mus musculus [36] = experiment: The homovanillic acid (HVA)levels in mouse brain at 10 mg/kg of dose.
# Procedure, shortened: (§8)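 Male Std-ddY mice (20-25 g) dosed orally with compound in 0.5% aqueous tragacanth (solution or suspension). Brain homovanillic acid (HVA) determined by a published method. Brains from five mice per compound pooled for one determination.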
# Mus musculus [37] = experiment: The homovanillic acid (HVA)levels in mouse brain at 50 mg/kg of dose.; procedure, shortened: as §8
# Mus musculus [38] = experiment: Antiexploratory activity (EXPL) of mice determined by an antimex activity meter, 50 mg/kg of dose was administered perorally; details: route oral; procedure, shortened: as §6
# Mus musculus [39] = experiment: as §4; procedure, shortened: as §7; remark: listed apart in the source
# Rattus norvegicus = experiment: Inhibition of self stimulation response in rats when administered perorally.; details: po
# Procedure, shortened: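 Male Wistar HLA rats (300-400 g) with chronic electrodes implanted in the lateral posterior hypothalamus; only rats lever-pressing steadily at 50-100/min were used. Compound given po in 0.5% tragacanth. Self-stimulation counted for 10 min before and 2 h after dosing. ED50 is the dose giving ≥50% rate inhibition in 50% of rats (Litchfield-Wilcoxon).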
smiles,measurement,setting,value
CN1CCN(C2=Nc3ccccc3CC=C2c2ccccc2Cl)CC1.Cl.Cl,Activity,Mus musculus [1],0
same,inhibition in vivo at 100 mg/kg,Mus musculus [2],51%
same,inhibition in vivo at 100 mg/kg,Mus musculus [3],51%
same,inhibition in vivo at 100 mg/kg,Mus musculus [4],31%
Cl.OC1CCN(C2=Nc3ccccc3CC=C2c2ccc(F)cc2)CC1,Activity,Mus musculus [1],0
same,inhibition in vivo at 50 mg/kg,Mus musculus [5],< 30%
same,inhibition in vivo at 50 mg/kg,Mus musculus [6],< 30%
same,inhibition in vivo at 100 mg/kg,Mus musculus [7],< 30%
CCN1CCN(C2=Nc3ccc(Br)cc3CC=C2c2ccccc2)CC1.Cl.Cl,Activity,Mus musculus [8],3
same,ED50,Mus musculus [9],17.2 mg/kg
same,ED50,Mus musculus [10],30.7 mg/kg
same,inhibition in vivo at 100 mg/kg,Mus musculus [11],< 30%
same,inhibition in vivo at 100 mg/kg,Mus musculus [12],< 30%
same,inhibition in vivo at 100 mg/kg,Mus musculus [7],< 30%
Cl.Cl.OCCN1CCN(C2=Nc3ccc(Cl)cc3CC=C2c2ccccc2)CC1,Activity,Mus musculus [13],0
same,ED50,Mus musculus [9],26.5 mg/kg
same,Activity,Mus musculus [14],4
same,ED50,Mus musculus [10],49.5 mg/kg
same,inhibition in vivo at 100 mg/kg,Mus musculus [11],< 30%
same,inhibition in vivo at 100 mg/kg,Mus musculus [15],51%
same,inhibition in vivo at 100 mg/kg,Mus musculus [7],< 30%
Cl.Cl.OCCN1CCN(C2=Nc3ccccc3CC=C2c2ccc(F)cc2)CC1,inhibition in vivo at 1 mg/kg,Canis familiaris [16],100%
same,Control,Mus musculus [17],262%
same,Control,Mus musculus [18],369%
same,Control,Mus musculus [19],243%
same,Control,Mus musculus [20],349%
same,inhibition in vivo at 10 mg/kg,Mus musculus [21],19.6%
same,inhibition in vivo at 50 mg/kg,Mus musculus [22],68.4%
same,inhibition in vivo at 50 mg/kg,Mus musculus [23],51%
same,inhibition in vivo at 10 mg/kg,Mus musculus [24],< 30%
Cc1ccc2c(c1)CC=C(c1ccccc1)C(N1CCN(C)CC1)=N2.Cl.Cl,Activity,Mus musculus [8],3
same,ED50,Mus musculus [9],50.9 mg/kg
same,ED50,Mus musculus [10],86.1 mg/kg
same,inhibition in vivo at 100 mg/kg,Mus musculus [11],< 30%
same,inhibition in vivo at 100 mg/kg,Mus musculus [12],< 30%
same,inhibition in vivo at 100 mg/kg,Mus musculus [7],< 30%
Cl.OC1(c2ccc(Cl)cc2)CCN(C2=Nc3ccc(Br)cc3CC=C2c2ccccc2)CC1,Activity,Mus musculus [1],0
same,Inhibition,Mus musculus [25],<30%
same,inhibition in vivo at 100 mg/kg,Mus musculus [12],< 30%
same,inhibition in vivo at 100 mg/kg,Mus musculus [7],< 30%
Cl.Cl.OCCN1CCN(C2=Nc3ccccc3CC=C2c2cccc(Cl)c2)CC1,Activity,Mus musculus [1],0
same,Inhibition,Mus musculus [26],31%
same,inhibition in vivo at 50 mg/kg,Mus musculus [5],< 30%
CN1CCN(C2=Nc3ccccc3CC=C2c2cccc(Cl)c2)CC1.Cl.Cl,Activity,Mus musculus [1],0
same,inhibition in vivo at 100 mg/kg,Mus musculus [3],51%
same,inhibition in vivo at 50 mg/kg,Mus musculus [5],< 30%
CN1CCN(C2=Nc3ccc(Br)cc3CC=C2c2ccccc2)CC1.Cl.Cl,ED50,Mus musculus [9],8.3 mg/kg
same,Activity,Mus musculus [27],5
same,ED50,Mus musculus [10],31.2 mg/kg
same,inhibition in vivo at 100 mg/kg,Mus musculus [11],< 30%
same,inhibition in vivo at 100 mg/kg,Mus musculus [28],> 71%
same,inhibition in vivo at 100 mg/kg,Mus musculus [7],< 30%
CN1CCN(C2=Nc3cc(Cl)ccc3Nc3ccccc32)CC1 [CLOZAPINE],inhibition in vivo at 1 mg/kg,Canis familiaris [16],27.4%
same,ED50,Canis familiaris [29],12.6 mg/kg
same,inhibition in vivo at 10 mg/kg,Mus musculus [30],50.6%
same,ED50,Mus musculus [31],9.68 mg/kg
same,ED50,Mus musculus [32],> 100 mg/kg
same,ED50,Mus musculus [33],15.8 mg/kg
same,ED50,Mus musculus [34],8.45 mg/kg
same,Control % at 10 mg/kg,Mus musculus [35],128%
same,Control % at 10 mg/kg,Mus musculus [36],106%
same,Control % at 50 mg/kg,Mus musculus [37],274%
same,inhibition in vivo at 50 mg/kg,Mus musculus [38],87.8%
same,Control % at 50 mg/kg,Mus musculus [39],324%
same,ED50,Rattus norvegicus,77.1 mg/kg
